ChEMBL document CHEMBL1130321, “Synthesis and in vitro activity of 3 beta-substituted-3 alpha-hydroxypregnan-20-ones: allosteric modulators of the GABAA receptor” (J Med Chem, 1997)

Tests used:
[1] = target: GABA-A receptor; anion channel; assay: Ability to allosterically modulate the binding of [35S]TBPS to gamma-aminobutyric-acid A receptor in rat brain cortical P2 membranes.; format: cell membranes, Membrane
Method in brief: (§1)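 Rat cortical P2 membranes washed in 200 mM NaCl/50 mM Na-K phosphate pH 7.4. Incubated with 2 nM [35S]TBPS, 5 µM GABA and compound at nine concentrations from 1 nM to 10 µM final (DMSO 0.5% final), 90 min at room temperature. Nonspecific binding was defined with 2 µM unlabeled TBPS. Read-out was filtration and scintillation counting. IC50 and Imax came from partial or full inhibition fits chosen by F-test. Values are mean ± SEM of 3-9 experiments.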

[2] = species: Rattus norvegicus; assay: Percent of maximal extent of inhibition was calculated by fitting [35S]TBPS inhibition data to a sigmoid function (rat brain cortical P2 membranes).; format: functional; method in brief: as §1
[3] = target: T1, GABA-A receptor; alpha-1/beta-2/gamma-2 (Homo sapiens) (UniProt P14867+P47870+P18507); assay: Hill value, slope calculated from GABA-current potentiation in Xenopus oocytes; format: functional, cell-based; conditions: Oocyte
Method in brief: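 Xenopus oocytes injected 1:1:1 with human α1, β2, γ2L cRNAs (~1 ng each per cell); two-electrode voltage clamp in frog Ringer (NaCl 115, KCl 2, CaCl2 1.8, HEPES 5 mM, pH 7.4). Steroid DMSO stocks diluted […] (DMSO 0.3% final). Increasing steroid applied on a GABA response set to ~5% of the 3 mM GABA maximum. Data fit to a four-parameter logistic; mean ± SEM.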

[4] = target: T2, GABA-A receptor; alpha-1/beta-2/gamma-2 (Homo sapiens, UniProt P14867+P18507+P47870); assay: Potentiation of GABA-activated currents in Xenopus oocytes expressing cloned human alpha-1-beta-2-gamma-2L subunits of GABA-A receptor; format: functional, cell-based, Oocyte
T2 sequence (P14867 whole entry): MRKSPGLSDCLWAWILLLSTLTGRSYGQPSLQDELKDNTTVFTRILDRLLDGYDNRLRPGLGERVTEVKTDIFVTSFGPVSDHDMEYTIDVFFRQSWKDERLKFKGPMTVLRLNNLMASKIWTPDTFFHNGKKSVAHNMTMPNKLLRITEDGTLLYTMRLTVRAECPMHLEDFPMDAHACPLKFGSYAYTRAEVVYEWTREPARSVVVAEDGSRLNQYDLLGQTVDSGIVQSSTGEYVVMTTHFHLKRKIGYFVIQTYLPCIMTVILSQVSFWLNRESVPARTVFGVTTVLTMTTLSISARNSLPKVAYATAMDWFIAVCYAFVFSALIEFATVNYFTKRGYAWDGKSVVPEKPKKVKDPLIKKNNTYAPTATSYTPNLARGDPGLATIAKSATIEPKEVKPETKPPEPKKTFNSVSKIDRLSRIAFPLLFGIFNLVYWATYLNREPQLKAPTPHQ
T2 sequence (P47870 whole entry): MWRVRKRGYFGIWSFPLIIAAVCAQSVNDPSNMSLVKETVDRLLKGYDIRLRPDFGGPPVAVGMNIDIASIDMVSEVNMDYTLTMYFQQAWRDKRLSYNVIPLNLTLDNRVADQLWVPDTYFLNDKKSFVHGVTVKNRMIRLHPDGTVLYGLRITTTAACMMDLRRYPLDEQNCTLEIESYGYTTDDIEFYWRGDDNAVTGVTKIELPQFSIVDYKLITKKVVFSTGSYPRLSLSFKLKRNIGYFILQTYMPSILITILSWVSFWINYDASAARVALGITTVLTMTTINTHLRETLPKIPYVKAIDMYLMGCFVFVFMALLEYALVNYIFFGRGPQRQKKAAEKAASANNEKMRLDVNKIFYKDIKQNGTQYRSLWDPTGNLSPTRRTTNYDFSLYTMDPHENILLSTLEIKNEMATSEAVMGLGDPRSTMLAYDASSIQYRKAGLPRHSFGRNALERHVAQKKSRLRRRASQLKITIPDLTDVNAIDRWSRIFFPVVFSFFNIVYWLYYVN
T2 sequence (P18507 whole entry): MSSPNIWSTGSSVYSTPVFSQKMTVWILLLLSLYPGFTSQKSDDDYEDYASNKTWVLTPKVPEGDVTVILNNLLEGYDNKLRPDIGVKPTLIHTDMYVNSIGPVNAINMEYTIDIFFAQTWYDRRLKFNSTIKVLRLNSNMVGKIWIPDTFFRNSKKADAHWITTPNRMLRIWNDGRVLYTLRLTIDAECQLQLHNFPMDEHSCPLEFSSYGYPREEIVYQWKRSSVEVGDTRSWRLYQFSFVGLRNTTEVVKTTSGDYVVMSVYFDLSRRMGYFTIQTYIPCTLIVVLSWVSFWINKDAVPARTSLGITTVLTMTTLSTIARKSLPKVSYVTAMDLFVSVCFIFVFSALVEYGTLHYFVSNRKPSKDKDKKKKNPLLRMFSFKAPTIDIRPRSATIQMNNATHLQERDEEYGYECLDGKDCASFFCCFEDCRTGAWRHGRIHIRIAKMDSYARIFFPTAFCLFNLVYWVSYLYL
Method in brief: (§2)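 Xenopus oocytes were injected with human α1, β2 and γ2L cRNAs at 1:1:1, ~1 ng each. Two-electrode voltage clamp was done in frog Ringer (HEPES 5 mM, pH 7.4). Currents were scaled to the maximum elicited by 3 mM GABA. Steroid was applied in increasing concentrations to a fixed GABA response of ~0.05 fractional current, with DMSO 0.3% final. Data were fitted to a four-parameter logistic and given as mean ± SEM.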

[5] = target: T1, GABA-A receptor; alpha-1/beta-2/gamma-2 (Homo sapiens); assay: Efficacy as fractional response (FR) relative to GABA maximal current elicited in Xenopus oocytes; format: functional, cell-based; conditions: Oocyte; method in brief: as §2

CC(=O)[C@H]1CC[C@H]2[C@@H]3CC[C@H]4C[C@@](O)(CI)CC[C@]4(C)[C@H]3CC[C@]12C
IC50 [1]: 702 nM
Imax [2]: 50%

CC(=O)[C@H]1CC[C@H]2[C@@H]3CC[C@@H]4C[C@](C)(O)CC[C@]4(C)[C@H]3CC[C@]12C
Imax [2]: 104%

CCCC(C)C1(CC)C(=O)NC(=O)NC1=O (configuration not stated)
Imax [2]: 100%
Hill coefficient [3]: 1

CC(=O)[C@H]1CC[C@H]2[C@@H]3CC[C@H]4C[C@@](O)(CO)CC[C@]4(C)[C@H]3CC[C@]12C
EC50 [4]: ~20000 nM
IC50 [1]: 2130 nM
Imax [2]: 101%

CC(=O)[C@H]1CC[C@H]2[C@@H]3CC[C@H]4C[C@@](O)(C(F)(F)F)CC[C@]4(C)[C@H]3CC[C@]12C
EC50 [4]: 390 nM
Efficacy [5]: 0.3
IC50 [1]: 266 nM
Imax [2]: 44%

CC[C@@]1(O)CC[C@@]2(C)[C@H](CC[C@@H]3[C@@H]2CC[C@]2(C)[C@@H](C(C)=O)CC[C@@H]32)C1
IC50 [1]: 135 nM
Imax [2]: 95%

CC(=O)[C@H]1CC[C@H]2[C@@H]3CC[C@H]4C[C@@](O)(CN=[N+]=[N-])CC[C@]4(C)[C@H]3CC[C@]12C
EC50 [4]: 150 nM
Efficacy [5]: 0.8
IC50 [1]: 27 nM
Imax [2]: 99%

COC[C@@]1(O)CC[C@@]2(C)[C@H](CC[C@@H]3[C@@H]2CC[C@]2(C)[C@@H](C(C)=O)CC[C@@H]32)C1
IC50 [1]: 40 nM
Imax [2]: 103%

C#C[C@@]1(O)CC[C@@]2(C)[C@@H](CC[C@@H]3[C@@H]2CC[C@]2(C)[C@@H](C(C)=O)CC[C@@H]32)C1
IC50 [1]: 64 nM
Imax [2]: 93%

CC(C)(C)OC(=O)c1ncn2c1C1CCCN1C(=O)c1c(Br)cccc1-2 (configuration not stated)
IC50 [1]: 6.1 nM
Imax [2]: 27%

CC(=O)[C@H]1CC[C@H]2[C@@H]3CC[C@H]4C[C@@](O)(CF)CC[C@]4(C)[C@H]3CC[C@]12C
IC50 [1]: 228 nM
Imax [2]: 79%

CC(=O)[C@H]1CC[C@H]2[C@@H]3CC[C@H]4C[C@@](O)(CC#N)CC[C@]4(C)[C@H]3CC[C@]12C
IC50 [1]: 614 nM
Imax [2]: 38%
Hill coefficient [3]: 1

CC(=O)[C@H]1CC[C@H]2[C@@H]3CC[C@H]4C[C@@](O)(CBr)CC[C@]4(C)[C@H]3CC[C@]12C
IC50 [1]: 224 nM
Imax [2]: 44%

CC(=O)[C@H]1CC[C@H]2[C@@H]3CC[C@H]4C[C@@](O)(CCl)CC[C@]4(C)[C@H]3CC[C@]12C
IC50 [1]: 71 nM
Imax [2]: 33%

CN1C(=O)CN=C(c2ccccc2)c2cc(Cl)ccc21
Imax [2]: 49%

CC(=O)[C@H]1CC[C@H]2[C@@H]3CC[C@H]4C[C@@](O)(COCc5ccccc5)CC[C@]4(C)[C@H]3CC[C@]12C
IC50 [1]: 376 nM
Imax [2]: 57%
Hill coefficient [3]: 1.6

CC(=O)[C@H]1CC[C@H]2[C@@H]3CC[C@@H]4C[C@@](O)(CCl)CC[C@]4(C)[C@H]3CC[C@]12C
IC50 [1]: 243 nM
Imax [2]: 103%

COC[C@@]1(O)CC[C@@]2(C)[C@@H](CC[C@@H]3[C@@H]2CC[C@]2(C)[C@@H](C(C)=O)CC[C@@H]32)C1
IC50 [1]: 76 nM
Imax [2]: 104%

C#CC[C@@]1(O)CC[C@@]2(C)[C@@H](CC[C@@H]3[C@@H]2CC[C@]2(C)[C@@H](C(C)=O)CC[C@@H]32)C1
IC50 [1]: 50 nM
Imax [2]: 43%

C#CC[C@@]1(O)CC[C@@]2(C)[C@H](CC[C@@H]3[C@@H]2CC[C@]2(C)[C@@H](C(C)=O)CC[C@@H]32)C1
IC50 [1]: 214 nM
Imax [2]: 101%

C=C[C@@]1(O)CC[C@@]2(C)[C@H](CC[C@@H]3[C@@H]2CC[C@]2(C)[C@@H](C(C)=O)CC[C@@H]32)C1
IC50 [1]: 43 nM
Imax [2]: 103%

CCOC[C@@]1(O)CC[C@@]2(C)[C@@H](CC[C@@H]3[C@@H]2CC[C@]2(C)[C@@H](C(C)=O)CC[C@@H]32)C1
IC50 [1]: 230 nM
Imax [2]: 104%

CC(=O)[C@H]1CC[C@H]2[C@@H]3CC[C@H]4C[C@H](O)CC[C@]4(C)[C@H]3CC[C@]12C [BREXANOLONE]
EC50 [4]: 160 nM
Efficacy [5]: 0.91
IC50 [1]: 51 nM
Imax [2]: 95%

CC(=O)[C@H]1CC[C@H]2[C@@H]3CC[C@H]4C[C@@](O)(CN(C)C)CC[C@]4(C)[C@H]3CC[C@]12C
EC50 [4]: > 50000 nM
IC50 [1]: > 10000 nM
Imax [2]: 0%

CC(=O)[C@H]1CC[C@H]2[C@@H]3CC[C@H]4C[C@@](O)(CC(N)=O)CC[C@]4(C)[C@H]3CC[C@]12C
IC50 [1]: > 10000 nM
Imax [2]: 28%

C=CCC[C@@]1(O)CC[C@@]2(C)[C@@H](CC[C@@H]3[C@@H]2CC[C@]2(C)[C@@H](C(C)=O)CC[C@@H]32)C1
IC50 [1]: 325 nM
Imax [2]: 59%

C#C[C@@]1(O)CC[C@@]2(C)[C@H](CC[C@@H]3[C@@H]2CC[C@]2(C)[C@@H](C(C)=O)CC[C@@H]32)C1
Imax [2]: 101%

CCCOC[C@@]1(O)CC[C@@]2(C)[C@@H](CC[C@@H]3[C@@H]2CC[C@]2(C)[C@@H](C(C)=O)CC[C@@H]32)C1
IC50 [1]: 655 nM
Imax [2]: 94%

C=CC[C@@]1(O)CC[C@@]2(C)[C@@H](CC[C@@H]3[C@@H]2CC[C@]2(C)[C@@H](C(C)=O)CC[C@@H]32)C1
IC50 [1]: 231 nM
Imax [2]: 59%

CC[C@@]1(O)CC[C@@]2(C)[C@@H](CC[C@@H]3[C@@H]2CC[C@]2(C)[C@@H](C(C)=O)CC[C@@H]32)C1
IC50 [1]: 257 nM
Imax [2]: 69%

CCC[C@@]1(O)CC[C@@]2(C)[C@@H](CC[C@@H]3[C@@H]2CC[C@]2(C)[C@@H](C(C)=O)CC[C@@H]32)C1
IC50 [1]: 173 nM
Imax [2]: 42%

CC(=O)[C@H]1CC[C@H]2[C@@H]3CC[C@H]4C[C@](C)(O)CC[C@]4(C)[C@H]3CC[C@]12C [GANAXOLONE]
EC50 [4]: 260 nM
Efficacy [5]: 0.8
IC50 [1]: 80 nM
Imax [2]: 94%

C=C=CC[C@@]1(O)CC[C@@]2(C)[C@@H](CC[C@@H]3[C@@H]2CC[C@]2(C)[C@@H](C(C)=O)CC[C@@H]32)C1
IC50 [1]: 365 nM
Imax [2]: 57%

C=C[C@@]1(O)CC[C@@]2(C)[C@@H](CC[C@@H]3[C@@H]2CC[C@]2(C)[C@@H](C(C)=O)CC[C@@H]32)C1
IC50 [1]: 120 nM
Imax [2]: 94%
